For orientation: inhibition means the drop in the measured response relative to a control, in per cent. A lower inhibition goes with a weak effect.

Molecules are shown by their SMILES. Bounds are passed on as bounds.

Sequence of Acetylcholinesterase (Electrophorus electricus) (O42275 24-633 limits assumed): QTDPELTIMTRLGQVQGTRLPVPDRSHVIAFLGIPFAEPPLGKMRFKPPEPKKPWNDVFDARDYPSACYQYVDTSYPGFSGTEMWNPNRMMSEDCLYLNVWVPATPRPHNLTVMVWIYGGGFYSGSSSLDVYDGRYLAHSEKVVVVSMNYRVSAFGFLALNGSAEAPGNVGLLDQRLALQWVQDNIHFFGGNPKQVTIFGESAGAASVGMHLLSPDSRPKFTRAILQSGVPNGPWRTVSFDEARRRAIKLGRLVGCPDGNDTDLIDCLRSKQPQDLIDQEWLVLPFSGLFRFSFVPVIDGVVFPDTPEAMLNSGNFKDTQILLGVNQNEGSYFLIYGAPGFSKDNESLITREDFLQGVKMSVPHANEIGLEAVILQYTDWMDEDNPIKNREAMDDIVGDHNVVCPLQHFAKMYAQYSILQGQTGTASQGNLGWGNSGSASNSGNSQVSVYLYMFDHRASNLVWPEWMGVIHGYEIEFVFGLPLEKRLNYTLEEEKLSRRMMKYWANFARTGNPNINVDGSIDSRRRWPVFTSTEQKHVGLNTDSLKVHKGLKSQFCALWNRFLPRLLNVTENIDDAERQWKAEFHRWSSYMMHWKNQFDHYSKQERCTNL

The target in the first assay is Acetylcholinesterase (Electrophorus electricus) (UniProt O42275). In words: Inhibition of electric eel AChE at 100 uM using acetylthiocholine iodide as substrate preincubated for 10 mins followed by substrate addition and measured for 10 mins by Ellman's method relative to control. To be noted: time 20.0 min. A digest of the protocol:
(§1)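 Ellman single-concentration screen in 50 mM Tris-HCl pH 8.0 with DTNB (6.8 mM stock) and 1% DMSO. Enzyme solution 0.4 U/mL AChE or 0.8 U/mL BChE. Compound and enzyme preincubated 10 min at 25 °C, then ATI (10 mM stock) or BTI (30 mM stock) added. A412 followed for 10 min, blank-subtracted, % inhibition versus no-compound control. Triplicate.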
(In general: DTNB colorimetry detects thiols as they appear.)
Molecule `Cn1c(=O)oc2cc(NC(=O)CCN3CCN(c4ccccc4)CC3)ccc21` registered an inhibition of 32%.
For `COc1ccc(CN2CCN(CCC(=O)Nc3ccc4c(c3)oc(=O)n4C)CC2)cc1`, the inhibition worked out at 38%.
On the same count and under the same terms, then `O=C(CCN1CCN(Cc2ccccc2)CC1)Nc1ccc2nc(-c3ccccc3)oc2c1`, with less than 10%; and `Cn1c(=O)sc2cc(NC(=O)CCN3CCN(Cc4ccc(Cl)cc4)CC3)ccc21`, with 37%; and `Cn1c(=O)oc2cc(NC(=O)CCN3CCN(c4ccc(Cl)cc4)CC3)ccc21`, with 30%.
`COc1ccc(N2CCN(CCC(=O)Nc3ccc4c(c3)oc(=O)n4C)CC2)cc1` returned an inhibition of 29%.
The same measure, in the same setting: then `O=C(CCN1CCN(Cc2ccccc2)CC1)Nc1ccc2nc(-c3ccccc3)sc2c1`, with less than 10%; and `Cn1c(=O)sc2cc(NC(=O)CCN3CCN(c4ccc(C(F)(F)F)cc4)CC3)ccc21`, with 36%; and `COc1ccc(N2CCN(CCC(=O)Nc3ccc4c(c3)sc(=O)n4C)CC2)cc1`, with 31%.
`Cn1c(=O)oc2cc(NC(=O)CCN3CCN(c4ccc(F)cc4)CC3)ccc21` yielded an inhibition of 35%.
In the case of `Cn1c(=O)oc2cc(NC(=O)CCN3CCN(c4ccc(C(F)(F)F)cc4)CC3)ccc21`, the inhibition came out at 35%.
The same measure, in the same setting: as for `Cc1ccc(N2CCN(CCC(=O)Nc3ccc4c(c3)sc(=O)n4C)CC2)cc1`, the figure is 35%; as for `Cn1c(=O)oc2cc(NC(=O)CCN3CCN(Cc4ccc(C(F)(F)F)cc4)CC3)ccc21`, 35%.
Same read-out and setting: then `Cn1c(=O)sc2cc(NC(=O)CCN3CCN(Cc4ccc(C(F)(F)F)cc4)CC3)ccc21`, with 35%; and `Cc1ccc(N2CCN(CCC(=O)Nc3ccc4c(c3)oc(=O)n4C)CC2)cc1`, with 33%.
Molecule `COc1ccc(CN2CCN(CCC(=O)Nc3ccc4c(c3)sc(=O)n4C)CC2)cc1` yielded an inhibition of 39%.
As for `Cn1c(=O)sc2cc(NC(=O)CCN3CCN(c4ccc(Cl)cc4)CC3)ccc21`, the inhibition is 32%.

The target in a further assay is Cholinesterase (Equus caballus) (UniProt P81908). In words: Inhibition of equine serum BChE at 100 uM using butyrylthiocholine iodide as substrate preincubated for 10 mins followed by substrate addition and measured for 10 mins by Ellman's method relative to control. To be noted: time 20.0 min. A digest of the protocol: as §1
Sequence of Cholinesterase (Equus caballus) (P81908 whole entry): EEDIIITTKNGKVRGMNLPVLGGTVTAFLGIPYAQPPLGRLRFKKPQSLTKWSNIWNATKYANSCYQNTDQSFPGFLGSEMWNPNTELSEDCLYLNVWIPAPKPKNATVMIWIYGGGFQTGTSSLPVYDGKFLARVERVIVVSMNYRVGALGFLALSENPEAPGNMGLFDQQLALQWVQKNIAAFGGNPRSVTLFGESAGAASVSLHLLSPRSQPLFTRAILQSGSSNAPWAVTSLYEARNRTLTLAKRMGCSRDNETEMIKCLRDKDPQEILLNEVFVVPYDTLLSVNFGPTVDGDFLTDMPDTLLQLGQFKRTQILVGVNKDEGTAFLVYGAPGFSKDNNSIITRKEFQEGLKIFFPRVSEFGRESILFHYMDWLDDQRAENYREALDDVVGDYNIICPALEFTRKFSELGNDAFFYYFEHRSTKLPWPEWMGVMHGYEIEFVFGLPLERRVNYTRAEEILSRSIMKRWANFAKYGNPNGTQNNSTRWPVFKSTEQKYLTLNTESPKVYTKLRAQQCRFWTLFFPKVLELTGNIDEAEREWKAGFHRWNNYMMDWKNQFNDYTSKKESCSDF
In turn, `Cn1c(=O)oc2cc(NC(=O)CCN3CCN(c4ccccc4)CC3)ccc21` had an inhibition of less than 10%.
The same measure, in the same setting: then `COc1ccc(CN2CCN(CCC(=O)Nc3ccc4c(c3)oc(=O)n4C)CC2)cc1`, with less than 10%.
On the same count and under the same terms, as for `O=C(CCN1CCN(Cc2ccccc2)CC1)Nc1ccc2nc(-c3ccccc3)oc2c1`, the figure is less than 10%; as for `Cn1c(=O)sc2cc(NC(=O)CCN3CCN(Cc4ccc(Cl)cc4)CC3)ccc21`, less than 10%; as for `Cn1c(=O)oc2cc(NC(=O)CCN3CCN(c4ccc(Cl)cc4)CC3)ccc21`, less than 10%.
Same read-out and setting: as for `COc1ccc(N2CCN(CCC(=O)Nc3ccc4c(c3)oc(=O)n4C)CC2)cc1`, the figure is less than 10%; as for `O=C(CCN1CCN(Cc2ccccc2)CC1)Nc1ccc2nc(-c3ccccc3)sc2c1`, less than 10%.
On to `Cn1c(=O)sc2cc(NC(=O)CCN3CCN(c4ccc(C(F)(F)F)cc4)CC3)ccc21`, for which the inhibition was less than 10%.
On the same count and under the same terms, as for `COc1ccc(N2CCN(CCC(=O)Nc3ccc4c(c3)sc(=O)n4C)CC2)cc1`, the figure is less than 10%; as for `Cn1c(=O)oc2cc(NC(=O)CCN3CCN(c4ccc(F)cc4)CC3)ccc21`, less than 10%.
Regarding `Cn1c(=O)oc2cc(NC(=O)CCN3CCN(c4ccc(C(F)(F)F)cc4)CC3)ccc21`, the inhibition was less than 10%.
Regarding `Cc1ccc(N2CCN(CCC(=O)Nc3ccc4c(c3)sc(=O)n4C)CC2)cc1`, the inhibition was less than 10%.
With `Cn1c(=O)oc2cc(NC(=O)CCN3CCN(Cc4ccc(C(F)(F)F)cc4)CC3)ccc21`, the inhibition was less than 10%.
Same read-out and setting: then `Cn1c(=O)sc2cc(NC(=O)CCN3CCN(Cc4ccc(C(F)(F)F)cc4)CC3)ccc21`, with less than 10%.
Consider `Cc1ccc(N2CCN(CCC(=O)Nc3ccc4c(c3)oc(=O)n4C)CC2)cc1`, for which the inhibition is less than 10%.
Still for that read-out and setting: as for `COc1ccc(CN2CCN(CCC(=O)Nc3ccc4c(c3)sc(=O)n4C)CC2)cc1`, the figure is less than 10%.
In turn, `Cn1c(=O)sc2cc(NC(=O)CCN3CCN(c4ccc(Cl)cc4)CC3)ccc21` registered an inhibition of less than 10%.

Tested on in a further assay: not listed separately
Briefly: Antioxidant activity assessed as trolox equivalent of AAPH radical scavenging activity at 10 uM measured every min for 90 mins by ORAC-FL assay.
Conditions: not given
It is filed as functional. A digest of the protocol:
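ORAC-FL in 75 mM phosphate buffer pH 7.4. Sample and fluorescein (150 nM final) preincubated 15 min at 37 °C, then AAPH (12 mM final) added. Fluorescence (ex 485/em 535 nm) read each minute for 90 min. Net AUC after blank subtraction, converted to Trolox equivalents from a Trolox curve (0.5–8, final; Trolox = 1). Duplicate wells, three independent assays.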
As to `Cn1c(=O)oc2cc(NC(=O)CCN3CCN(c4ccccc4)CC3)ccc21`, the Activity amounted to 4.02 equiv.
Still for that read-out and setting: then `COc1ccc(CN2CCN(CCC(=O)Nc3ccc4c(c3)oc(=O)n4C)CC2)cc1`, with 4.2 equiv; and `O=C(CCN1CCN(Cc2ccccc2)CC1)Nc1ccc2nc(-c3ccccc3)oc2c1`, with 2.68 equiv; and `Cn1c(=O)sc2cc(NC(=O)CCN3CCN(Cc4ccc(Cl)cc4)CC3)ccc21`, with 4.01 equiv.
On to `Cn1c(=O)oc2cc(NC(=O)CCN3CCN(c4ccc(Cl)cc4)CC3)ccc21`, for which the Activity was found to be 3.95 equiv.
With `COc1ccc(N2CCN(CCC(=O)Nc3ccc4c(c3)oc(=O)n4C)CC2)cc1`, the Activity was determined as 4.28 equiv.
As to `O=C(CCN1CCN(Cc2ccccc2)CC1)Nc1ccc2nc(-c3ccccc3)sc2c1`, the Activity amounted to 2.64 equiv.
Same read-out and setting: then `Cn1c(=O)sc2cc(NC(=O)CCN3CCN(c4ccc(C(F)(F)F)cc4)CC3)ccc21`, with 4.1 equiv; and `COc1ccc(N2CCN(CCC(=O)Nc3ccc4c(c3)sc(=O)n4C)CC2)cc1`, with 4.55 equiv.
Same read-out and setting: as for `Cn1c(=O)oc2cc(NC(=O)CCN3CCN(c4ccc(F)cc4)CC3)ccc21`, the figure is 3.85 equiv; as for `Cn1c(=O)oc2cc(NC(=O)CCN3CCN(c4ccc(C(F)(F)F)cc4)CC3)ccc21`, 3.9 equiv.
The same measure, in the same setting: as for `Cc1ccc(N2CCN(CCC(=O)Nc3ccc4c(c3)sc(=O)n4C)CC2)cc1`, the figure is 4.31 equiv; as for `Cn1c(=O)oc2cc(NC(=O)CCN3CCN(Cc4ccc(C(F)(F)F)cc4)CC3)ccc21`, 3.96 equiv.
Consider `Cn1c(=O)sc2cc(NC(=O)CCN3CCN(Cc4ccc(C(F)(F)F)cc4)CC3)ccc21`, for which the Activity amounted to 4.45 equiv.
As to `Cc1ccc(N2CCN(CCC(=O)Nc3ccc4c(c3)oc(=O)n4C)CC2)cc1`, the Activity turned out to be 4.03 equiv.
On the same count and under the same terms, then `COc1ccc(CN2CCN(CCC(=O)Nc3ccc4c(c3)sc(=O)n4C)CC2)cc1`, with 4.28 equiv.
Still for that read-out and setting: as for `Cn1c(=O)sc2cc(NC(=O)CCN3CCN(c4ccc(Cl)cc4)CC3)ccc21`, the figure is 4.43 equiv.

For the origin of these results see ChEMBL document CHEMBL4706649, “Design, synthesis and biological evaluation of new benzoxazolone/benzothiazolone derivatives as multi-target agents against Alzheimer's disease” (Eur J Med Chem, 2021).
